High-throughput results as filed in PubChem.
Only some compounds are listed: those with a hit (about 5.8% of all), similar ones and a draw of the others.
KDM4C inh = blocks human GASC-1 (KDM4C) demethylase activity; Q9H3R0; GST-KDM4C 2-372, H3K9me3 peptide, LANCE TR-FRET; inhibition, % at 12.5 µM; actives 0.15% (n = 96,000);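 active means mean replicate inhibition above about 25%, with at least 55% of replicates also reaching it, limit read from the data, passing the limit was not always enough; inconclusive means only one of those two conditions met; inactive means neither condition met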
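Compound: one test concentration per compound; Material: GST-GASC-1 enzyme fragment 2-372; Amount: GASC-1 enzyme at 10 nM final in reaction; Also added: H3K9me3 peptide substrate, Fe(II), 2-oxoglutarate; Technique: LANCE TR-FRET; Times: 30 min demethylation and 1 h detection at room temperature.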
Pf Dd2 inh = blocks growth of Plasmodium falciparum Dd2 parasites; P. falciparum Dd2 growth, SYBR Green, 72 h; hits give low values; activity change, % at 10 µM; actives 2.3% (n = 94,000); AID 1159554; in the data active means activity change below about -80%; inconclusive means no clear call, values can overlap the other calls
T cruzi growth-1 = T. cruzi proliferation inhibition; T. cruzi beta-gal in NIH3T3, GalScreen luminescence, 90 h; actives 5.9% (n = 77,000); inhibition, % at 8.34 µM; AID 624255;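 active means mean inhibition above about 93%, with at least 55% of replicates each passing it, limit read from the data, passing the limit was not always enough; inconclusive means only one of those two conditions holds; inactive means neither condition holds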
IDH1 mut inh = blocks human IDH1 R132H reductase activity | AID 624101 | inhibition, % at 10 µM | diaphorase/resazurin fluorescence, 60 min | O75874 | actives 0.18% (n = 70,000); in the data active means inhibition above about 34%; inconclusive means no clear call, values can overlap the other calls; inactive means below about 11%;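 further: 0% = DMSO and 100% = no enzyme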
Target sequence (O75874 whole entry R132H): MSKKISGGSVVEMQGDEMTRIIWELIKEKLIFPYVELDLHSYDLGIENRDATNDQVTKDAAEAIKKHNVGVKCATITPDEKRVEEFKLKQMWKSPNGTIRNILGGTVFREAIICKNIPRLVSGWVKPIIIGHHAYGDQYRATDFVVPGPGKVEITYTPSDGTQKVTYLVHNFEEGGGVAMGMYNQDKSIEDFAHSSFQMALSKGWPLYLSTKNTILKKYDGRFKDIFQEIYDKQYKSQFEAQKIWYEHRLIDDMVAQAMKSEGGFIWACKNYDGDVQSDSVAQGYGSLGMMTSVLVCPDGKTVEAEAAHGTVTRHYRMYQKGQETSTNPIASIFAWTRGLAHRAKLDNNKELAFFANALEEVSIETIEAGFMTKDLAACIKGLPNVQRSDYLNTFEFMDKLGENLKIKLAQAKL
T cruzi growth-2 = blocks T. cruzi growth in NIH3T3 host cells. inhibition, % at 8.35 µM. shares compounds with T cruzi growth-1. T. cruzi beta-gal in NIH3T3, GalScreen luminescence, 90 h. actives 72% (n = 5,600). AID 651739;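 active means mean replicate inhibition above about 95% and at least 55% of replicates individually reaching it, limit read from the data; inconclusive means only one of the two criteria is met; inactive means neither criterion is met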
T cruzi growth-3 = Trypanosoma cruzi proliferation inhibition; shares compounds with T cruzi growth-1; T. cruzi beta-gal in NIH3T3, GalScreen luminescence, 90 h; inhibition, % at 2.09 µM; actives 21% (n = 5,600); AID 651740;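 active means mean inhibition above about 95%, with at least 55% of replicates also reaching it, limit read from the data; inconclusive means meets just one of the two conditions; inactive means meets neither condition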;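 further: plate controls were neutral control median for no effect and positive control median for full effect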
3T3 cytotox = NIH/3T3 (mouse) viability loss | shares compounds with T cruzi growth-1 | NIH/3T3 viability, CellTiter-Glo ATP luminescence, 90 h | actives 14% (n = 5,600) | cytotoxicity (signal decrease), % at 8.35 µM;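 active means mean signal decrease across replicates above about 35% based on untreated-well scatter, with enough replicates individually passing, limit read from the data; inconclusive means no rule stated though some were filed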;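 further: 0% = median of neutral control wells and 100% = median of positive control wells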
3T3 cytotox 2 = kills mouse NIH/3T3 fibroblasts. shares compounds with T cruzi growth-1. NIH/3T3 viability, CellTiter-Glo ATP luminescence, 90 h. inhibition, % at 24.9 µM. actives 56% (n = 5,600);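 active means mean loss of cell viability signal at or above a set limit, and enough replicates individually reaching it; inconclusive means meets only the mean limit or only the replicate share; inactive means meets neither condition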;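 further: 0% = median of neutral control wells and 100% = median of positive control wells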
Active calls of the source: *; ? = inconclusive; . = no result given; + = active, no number.

SMILES | KDM4C inh | Pf Dd2 inh | T cruzi growth-1 | IDH1 mut inh | T cruzi growth-2 | T cruzi growth-3 | 3T3 cytotox | 3T3 cytotox 2
CC1=C(C(=O)Nc2ccccc2C)C(c2cccc([N+](=O)[O-])c2)n2ncnc2N1 (stereo not given) | . | . | . | 0 | . | . | . | .
CCCN1C[C@@H](C)[C@H](OC)CN(C)C(=O)c2cc(NS(=O)(=O)c3ccccc3)ccc2OC[C@H]1C | 1 | -66 | 91* | 0 | 98* | 41 | 2 | -5
CCn1c(SCC(=O)Nc2cccc(F)c2)nnc1-c1ccc(C)cc1 | . | . | . | 0 | . | . | . | .
C[C@@H]1CCCCO[C@H](CN(C)Cc2ccc(C(F)(F)F)cc2)[C@@H](C)CN([C@H](C)CO)C(=O)c2cc(NS(=O)(=O)c3ccccc3)ccc2O1 | 2 | -1 | ? | 5 | 97* | -7 | 15 | 50*
Cc1ccc(S(=O)(=O)N2C(=O)CCC2C(=O)Nc2ccc(Cl)c(Cl)c2)cc1 (stereo not given) | . | . | . | -1 | . | . | . | .
CC(=O)N(C)C[C@@H]1[C@@H](c2ccc(C3=CCCC3)cc2)[C@@H](CO)N1CC1CC1 | 2 | -24 | 42 | . | . | . | . | .
O=C(c1cccc(F)c1)N1CCCCN2[C@H](CO)[C@H](c3ccc(-c4ccc(F)cc4)cc3)[C@@H]2C1 | . | 11 | 111* | . | 110* | 95* | 23 | 65*
Cc1ccc(CN2C(=O)C(O)(CC(=O)c3cccc(N)c3)c3cc(Cl)ccc32)cc1 (stereo not given) | . | . | . | 0 | . | . | . | .
C[C@@H]1CCCCO[C@@H](CN(C)C(=O)Nc2cccc3ccccc23)[C@@H](C)CN([C@H](C)CO)C(=O)c2cc(NC(=O)C3CCCCC3)ccc2O1 | 3 | -75 | -15 | -3 | . | . | . | .
CCCC#Cc1ccc2c(c1)O[C@H](CN(C)Cc1ccc3c(c1)OCO3)[C@H](C)CN([C@@H](C)CO)S2(=O)=O | . | -79 | 128* | 0 | ? | 112* | 29 | 104*
C[C@H](CO)N1C[C@H](C)[C@H](CN(C)C(=O)CN(C)C)Oc2cc(C#Cc3ccccc3)ccc2S1(=O)=O | -2 | ? | -18 | 0 | . | . | . | .
C[C@@H]1CN([C@@H](C)CO)C(=O)c2cc(NC(=O)Cc3ccccc3)ccc2O[C@@H](C)CCCCO[C@@H]1CN(C)S(=O)(=O)c1ccc(Cl)cc1 | -1 | -85* | 111* | . | 101* | 65 | -3 | -2
CN(C)c1ccc2c(c1)[C@@H]1C[C@H](CC(=O)O)O[C@@H](CO)[C@@H]1O2 | 14 | 27 | 40 | -16 | . | . | . | .
CN(C)C(=O)c1cccc(-c2ccc3c(c2)[C@@H]2[C@@H](CCN2S(=O)(=O)c2cn(C)cn2)[C@@H](CO)N3)c1 | 0 | 16 | ? | . | 103* | 40 | 14 | -9
CS(=O)(=O)N(CC(=O)Nc1ccccc1C(=O)N1CCOCC1)c1cc(C(F)(F)F)ccc1Cl | . | . | . | 1 | . | . | . | .
C[C@@H]1CN([C@@H](C)CO)C(=O)c2cc(NC(=O)Cc3cn(C)c4ccccc34)ccc2O[C@@H]1CN(C)Cc1ccc(Oc2ccccc2)cc1 | 16 | -15 | 93* | 0 | 96* | ? | 30 | 76*
Cc1cccc(-n2c(SCC(=O)c3ccccc3)nnc2-c2cccs2)c1C | . | . | . | 0 | . | . | . | .
Cc1cc(C)nc(NS(=O)(=O)c2ccc(NC(=S)NC(=O)c3ccccc3)cc2)n1 | . | . | . | 1 | . | . | . | .
COc1cccc(S(=O)(=O)Nc2ccc3c(c2)[C@H]2C[C@H](CC(=O)NC4CCCCC4)O[C@H](CO)[C@H]2O3)c1 | -1 | -37 | 124* | 0 | ? | -11 | -3 | 7
COc1cccc(NC(=O)CSc2nnc(-c3ccncc3)n2-c2ccc(Br)cc2)c1 | . | . | . | 0 | . | . | . | .
O=S(=O)(c1ccccc1)N1CCCCN2[C@H](CO)[C@@H](c3ccc(C#Cc4ccccc4)cc3)[C@H]2C1 | 1 | -17 | 103* | . | 107* | 103* | 57* | 92*
C[C@@H]1CCCCO[C@H](CN(C)C(=O)Nc2cccc3ccccc23)[C@H](C)CN([C@@H](C)CO)C(=O)c2cc(NC(=O)Nc3ccc(C(F)(F)F)cc3)ccc2O1 | -1 | -63 | 109* | -3 | 111* | 113* | 7 | 12
COc1ccc(S(=O)(=O)N(C)C[C@@H]2OCCCC[C@H](C)Oc3ccc(NC(=O)C4CCCCC4)cc3C(=O)N([C@H](C)CO)C[C@H]2C)cc1 | 0 | -86* | 99* | 1 | 64 | 39 | 20 | ?
CC(C)C#Cc1ccc([C@@H]2[C@@H](CO)N3CCCCN(S(=O)(=O)Cc4ccccc4)C[C@H]23)cc1 | 0 | -5 | 117* | . | 107* | 80 | 23 | 105*
COc1ccc(NC(=O)Nc2ccc3c(c2)C(=O)N([C@H](C)CO)C[C@@H](C)[C@H](CN(C)S(=O)(=O)c2ccc(OC)cc2)OCCCC[C@@H](C)O3)cc1 | 1 | -73 | 105* | 1 | 109* | 49 | -27 | -17
SMILES | KDM4C inh | Pf Dd2 inh | T cruzi growth-1 | IDH1 mut inh | T cruzi growth-2 | T cruzi growth-3 | 3T3 cytotox | 3T3 cytotox 2
CC(C)C#Cc1ccc([C@@H]2[C@H]3CN(C(=O)Nc4ccccc4)CCCCN3[C@H]2CO)cc1 | -1 | 4 | ? | . | 87 | 94 | 88* | 106*
CC(C)NC(=O)N1CCCCN2[C@H](C1)[C@H](c1ccc(C#Cc3ccccc3F)cc1)[C@@H]2CO | -1 | 1 | 70 | . | . | . | . | .
COc1ccc2c3c(n(C)c2c1)[C@H](CO)N(CC1CCCC1)CC31CCN(Cc2nccs2)CC1 | 1 | -71 | . | . | . | . | . | .
Cc1cccc(NC(=O)c2ccc(OC(C)C(=O)Nc3ccc(Br)cc3)cc2)c1C (stereo not given) | . | . | . | 0 | . | . | . | .
Cc1ccc(S(=O)(=O)Nc2ccc3c(c2)C(=O)N([C@H](C)CO)C[C@H](C)[C@@H](CN(C)Cc2ccc4c(c2)OCO4)OCCCC[C@H](C)O3)cc1 | -2 | -76 | 102* | . | 108* | 46 | 19 | 84*
CN(C)C(=O)[C@@H]1[C@@H](CO)[C@@H]2Cn3c(ccc(C4=CCCCC4)c3=O)[C@@H]2N1Cc1ccccn1 | 1 | . | + | . | -5 | 6 | 3 | 39*
CN(C)C(=O)c1ccc(-c2ccc([C@H]3[C@@H](CO)N4CCCCN(C(=O)C5CCCC5)C[C@@H]34)cc2)cc1 | . | 15 | ? | . | 110* | 93 | -20 | -2
CS(=O)(=O)N(CC(=O)Nc1ccc(Br)cc1)c1ccc(Cl)cc1Cl | . | . | . | 0 | . | . | . | .
O=S(=O)(Cc1ccccc1)N1CCCCN2[C@@H](CO)[C@H](c3ccc(-c4ccc(F)cc4)cc3)[C@@H]2C1 | -1 | -31 | 94 | . | . | . | . | .
COc1ccccc1C#Cc1ccc([C@@H]2[C@@H](C#N)N(C(=O)C3CCCC3)[C@@H]2CO)cc1 | -7 | -63 | . | . | . | . | . | .
O=C(COc1cccc2ccccc12)Nc1cccc(C(=O)O)c1 | . | . | . | 0 | . | . | . | .
